In brackets after ≈: the same amount, converted by molar mass. Activity calls are given as the source filed them. The calls are words filed in the database; no cut-off is given here. Numbered stars: 1 amine (or outer) side, 2 acyl side, 3 side chain; on linkers, the order of the positions; unused ones are H or OH. Bridge positions count the residues as written; N and C are the ends. Square brackets hold non-standard residues; d marks the D form. Peptide text beside a SMILES is read from it. I, II: the chains in the order shown. Gly(αS-SH) = O=C([C@@H](N[*:1])S[*:3])[*:2]
Columns and labels:
Staphylococcus aureus [1] = test: Antimicrobial activity against methicillin-resistant Staphylococcus aureus CCARM 3696 by radial diffusion assay incubated with chymotrypsin; type: functional, organism-based
Staphylococcus aureus [2] = test: Antimicrobial activity against methicillin-resistant Staphylococcus aureus CCARM 3696 by radial diffusion assay incubated with trypsin; type: functional, organism-based
Staphylococcus aureus [3] = test: Antimicrobial activity against methicillin-resistant Staphylococcus aureus CCARM 3696 after 18 hrs by broth dilution method; type: functional; details: CCARM 3696, 18 h
How it was run: (§1)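 Broth dilution per CLSI. Bacteria were grown overnight to stationary phase in Mueller-Hinton broth and diluted in fresh MHB to 2 × 10^5 CFU/ml. Stocks at 640 μg/ml in 0.01% acetic acid were 2-fold serially diluted to 10 μg/ml, and 11 μl was added to 100 μl of bacteria. After 18 h at 37°C, MIC was the lowest concentration with no visible turbidity. Run in triplicate.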

Citrobacter freundii = test: Antimicrobial activity against Citrobacter freundii KCTC 2359 after 18 hrs by broth dilution method; type: functional; details: KCTC 2359, 18 h
How it was run: (§2)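 Broth microdilution following CLSI recommendations. Bacteria were grown overnight to stationary phase in Mueller-Hinton broth, then diluted in fresh MHB to 2 × 10^5 CFU/ml. Peptide or antibiotic stocks of 640 μg/ml in 0.01% acetic acid were serially 2-fold diluted to 10 μg/ml, and each was added to the bacterial suspension at 11 μl per 100 μl. Plates were incubated 18 h at 37°C. MIC was taken as the lowest concentration giving no visible turbidity, in triplicate.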

Klebsiella oxytoca = test: Antimicrobial activity against Klebsiella oxytoca KCTC 1686 after 18 hrs by broth dilution method; type: functional; details: KCTC 1686, 18 h; how it was run: as §2
Pseudomonas aeruginosa = test: Antimicrobial activity against multidrug-resistant Pseudomonas aeruginosa CCARM 2161 after 18 hrs by broth dilution method; type: functional; details: CCARM 2161, 18 h; how it was run: as §1
Salmonella enterica = test: Antimicrobial activity against Salmonella enterica KCTC 2930 after 18 hrs by broth dilution method; type: functional; details: KCTC 2930, 18 h; how it was run: as §2
Bacillus subtilis = test: Antimicrobial activity against Bacillus subtilis KCTC 2213 after 18 hrs by broth dilution method; type: functional; details: KCTC 2213, 18 h; how it was run: as §2
Escherichia coli = test: Antimicrobial activity against Escherichia coli KCTC 1039 after 18 hrs by broth dilution method; type: functional; details: KCTC 1039, 18 h; how it was run: as §2
Listeria monocytogenes = test: Antimicrobial activity against Listeria monocytogenes KCTC 19111 after 18 hrs by broth dilution method; type: functional; details: KCTC 19111, 18 h; how it was run: as §2
Micrococcus luteus = test: Antimicrobial activity against Micrococcus luteus KCTC 9341 after 18 hrs by broth dilution method; type: functional; details: KCTC 9341, 18 h; how it was run: as §2
Enterococcus faecium = test: Antimicrobial activity against vancomycin-resistant Enterococcus faecium CCARM 5028 after 18 hrs by broth dilution method; type: functional; details: CCARM 5028, 18 h; how it was run: as §1

CC(C)C[C@H](NC(=O)[C@H](CC(C)C)NC(=O)[C@H](C)NC(=O)[C@H](CC(N)=O)NC(=O)[C@H](CC(C)C)NC(=O)[C@H](Cc1c[nH]c2ccccc12)NC(=O)[C@@H](N)CCCCN)C(=O)O (H-KWLNALL-OH)
Activity (Staphylococcus aureus [1]): inactive

CC(C)C[C@H](NC(=O)CNC(=O)[C@H](Cc1cnc[nH]1)NC(=O)[C@@H](N)Cc1cnc[nH]1)C(=O)N[C@@H](CC(N)=O)C(=O)N[C@@H](CSSC[C@H](NC(=O)[C@H](CC(N)=O)NC(=O)[C@H](CC(C)C)NC(=O)CNC(=O)[C@H](Cc1cnc[nH]1)NC(=O)[C@@H](N)Cc1cnc[nH]1)C(=O)N[C@@H](C)C(=O)N[C@@H](CCCCN)C(=O)NCC(=O)N[C@H](C(=O)N[C@@H](CC(C)C)C(=O)N[C@@H](C)C(N)=O)C(C)C)C(=O)N[C@@H](C)C(=O)N[C@@H](CCCCN)C(=O)NCC(=O)N[C@H](C(=O)N[C@@H](CC(C)C)C(=O)N[C@@H](C)C(N)=O)C(C)C (I: H-HHGLNCAKGVLA-NH2 / II: H-HHGLNCAKGVLA-NH2; disulfide I:6-II:6)
Activity (Staphylococcus aureus [1]): Active

CC(C)C[C@H](NC(=O)CNC(=O)[C@H](Cc1cnc[nH]1)NC(=O)[C@H](Cc1cnc[nH]1)NC(=O)[C@H](CC(C)C)NC(=O)[C@H](CC(C)C)NC(=O)[C@H](C)NC(=O)[C@H](CC(N)=O)NC(=O)[C@H](CC(C)C)NC(=O)[C@H](Cc1c[nH]c2ccccc12)NC(=O)[C@@H](N)CCCCN)C(=O)N[C@@H](CC(N)=O)C(=O)N[C@@H](CSSC[C@H](NC(=O)[C@H](CC(N)=O)NC(=O)[C@H](CC(C)C)NC(=O)CNC(=O)[C@H](Cc1cnc[nH]1)NC(=O)[C@H](Cc1cnc[nH]1)NC(=O)[C@H](CC(C)C)NC(=O)[C@H](CC(C)C)NC(=O)[C@H](C)NC(=O)[C@H](CC(N)=O)NC(=O)[C@H](CC(C)C)NC(=O)[C@H](Cc1c[nH]c2ccccc12)NC(=O)[C@@H](N)CCCCN)C(=O)N[C@@H](C)C(=O)N[C@@H](CCCCN)C(=O)O)C(=O)N[C@@H](C)C(=O)N[C@@H](CCCCN)C(=O)O (I: H-KWLNALLHHGLNCAK-OH / II: H-KWLNALLHHGLNCAK-OH; disulfide I:13-II:13)
Activity (Staphylococcus aureus [2]): Active

CC(C)C[C@H](NC(=O)CNC(=O)[C@H](Cc1cnc[nH]1)NC(=O)[C@H](Cc1cnc[nH]1)NC(=O)[C@H](CC(C)C)NC(=O)[C@H](CC(C)C)NC(=O)[C@H](C)NC(=O)[C@H](CC(N)=O)NC(=O)[C@H](CC(C)C)NC(=O)[C@H](Cc1c[nH]c2ccccc12)NC(=O)[C@@H](N)CCCCN)C(=O)N[C@@H](CC(N)=O)C(=O)N[C@@H](CSS[C@H](NC(=O)[C@H](CC(N)=O)NC(=O)[C@H](CC(C)C)NC(=O)CNC(=O)[C@H](Cc1cnc[nH]1)NC(=O)[C@H](Cc1cnc[nH]1)NC(=O)[C@H](CC(C)C)NC(=O)[C@H](CC(C)C)NC(=O)[C@H](C)NC(=O)[C@H](CC(N)=O)NC(=O)[C@H](CC(C)C)NC(=O)[C@@H](N)Cc1c[nH]c2ccccc12)C(=O)N[C@@H](C)C(=O)N[C@@H](CCCCN)C(=O)O)C(=O)N[C@@H](C)C(=O)N[C@@H](CCCCN)C(=O)O (I: H-KWLNALLHHGLNCAK-OH / II: H-WLNALLHHGLN[Gly(αS-SH)]AK-OH; disulfide I:13-II:12)
Activity (Staphylococcus aureus [2]): Active

CC(C)C[C@H](NC(=O)CNC(=O)[C@H](Cc1cnc[nH]1)NC(=O)[C@H](Cc1cnc[nH]1)NC(=O)[C@H](CC(C)C)NC(=O)[C@H](CC(C)C)NC(=O)[C@H](C)N)C(=O)N[C@@H](CC(N)=O)C(=O)N[C@@H](CSSC[C@H](NC(=O)[C@H](CC(N)=O)NC(=O)[C@H](CC(C)C)NC(=O)CNC(=O)[C@H](Cc1cnc[nH]1)NC(=O)[C@H](Cc1cnc[nH]1)NC(=O)[C@H](CC(C)C)NC(=O)[C@H](CC(C)C)NC(=O)[C@H](C)NC(=O)[C@H](CC(N)=O)NC(=O)[C@H](CC(C)C)NC(=O)[C@H](Cc1c[nH]c2ccccc12)NC(=O)[C@@H](N)CCCCN)C(=O)N[C@@H](C)C(=O)N[C@@H](CCCCN)C(=O)NCC(=O)N[C@H](C(=O)N[C@@H](CC(C)C)C(=O)N[C@@H](C)C(N)=O)C(C)C)C(=O)N[C@@H](C)C(=O)N[C@@H](CCCCN)C(=O)NCC(=O)N[C@H](C(=O)N[C@@H](CC(C)C)C(=O)N[C@@H](C)C(N)=O)C(C)C (I: H-KWLNALLHHGLNCAKGVLA-NH2 / II: H-ALLHHGLNCAKGVLA-NH2; disulfide I:13-II:9)
MIC (Staphylococcus aureus [3]): 8 mg/L (≈ 2.24 µM)
MIC (Citrobacter freundii): 8 mg/L (≈ 2.24 µM)
MIC (Klebsiella oxytoca): 4 mg/L (≈ 1.12 µM)
MIC (Pseudomonas aeruginosa): 8 mg/L (≈ 2.24 µM)
MIC (Salmonella enterica): 4 mg/L (≈ 1.12 µM)
MIC (Bacillus subtilis): 4 mg/L (≈ 1.12 µM)
MIC (Escherichia coli): 4 mg/L (≈ 1.12 µM)
MIC (Listeria monocytogenes): 4 mg/L (≈ 1.12 µM)
MIC (Micrococcus luteus): 8 mg/L (≈ 2.24 µM)
MIC (Enterococcus faecium): 4 mg/L (≈ 1.12 µM)

From ChEMBL document CHEMBL1275595, “Antimicrobial activity of a halocidin-derived peptide resistant to attacks by proteases” (2010)
